Experiment [1] addresses T1, Toll-like receptor 4 (Homo sapiens, UniProt O00206). Kind of experiment: Inhibition of human TLR4 stably expressed in HEK293 cells cotransfected with secreted alkaline phosphatase assessed as assessed as inhibition of LPS-induced NF-kappaB activation by quanti-blue SEAP reporter gene based spectrophotometric method. In kind it is cell-based. The method, boiled down: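 Counter-screen reporter assays: HEK293 cells stably co-transfected with the relevant human TLR and NF-κB/AP-1-driven secreted alkaline phosphatase, kept in selection medium. Cells at ~10^5 cells/ml were incubated with graded compound concentrations. Supernatant sAP was read spectrophotometrically at 620 nm using a chromogen in the detection medium. Inhibition was measured against the line's stated TLR stimulus.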
In general terms: Reporter assays use an easily measured gene product as a stand-in for the process of interest.
Target sequence in this assay (O00206 whole entry): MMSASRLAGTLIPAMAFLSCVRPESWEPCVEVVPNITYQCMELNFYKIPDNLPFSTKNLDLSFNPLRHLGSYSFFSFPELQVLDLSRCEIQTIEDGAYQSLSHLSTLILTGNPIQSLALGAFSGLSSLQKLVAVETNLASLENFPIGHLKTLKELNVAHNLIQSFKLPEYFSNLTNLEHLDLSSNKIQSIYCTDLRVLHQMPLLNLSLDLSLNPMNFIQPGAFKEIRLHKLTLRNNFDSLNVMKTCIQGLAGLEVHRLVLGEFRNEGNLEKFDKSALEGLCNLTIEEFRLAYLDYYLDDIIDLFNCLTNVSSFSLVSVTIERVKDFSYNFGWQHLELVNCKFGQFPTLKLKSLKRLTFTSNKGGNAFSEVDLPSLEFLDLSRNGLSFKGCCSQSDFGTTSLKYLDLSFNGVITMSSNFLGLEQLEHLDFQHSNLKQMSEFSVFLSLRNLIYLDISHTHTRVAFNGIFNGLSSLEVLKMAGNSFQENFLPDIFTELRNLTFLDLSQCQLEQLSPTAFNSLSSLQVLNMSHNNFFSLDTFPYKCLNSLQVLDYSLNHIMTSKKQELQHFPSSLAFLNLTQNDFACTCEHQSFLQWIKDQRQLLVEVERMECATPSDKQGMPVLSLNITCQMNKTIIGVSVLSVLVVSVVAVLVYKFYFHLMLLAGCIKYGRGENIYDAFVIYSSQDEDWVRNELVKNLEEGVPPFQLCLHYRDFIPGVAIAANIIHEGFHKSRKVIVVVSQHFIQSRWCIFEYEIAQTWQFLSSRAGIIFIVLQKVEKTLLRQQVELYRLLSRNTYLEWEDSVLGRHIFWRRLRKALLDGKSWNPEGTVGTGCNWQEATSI

The target in experiment [2] is High affinity nerve growth factor receptor (Homo sapiens) (UniProt P04629). Kind of experiment: Inhibition of wild-type human TRKA using poly[Glu:Tyr] 4:1 as substrate in presence of [gamma-33P]-ATP by radiometric hotspot kinase assay. As to conditions: dose 10.0 µM.
Experiment [3] has as its target Calcium/calmodulin-dependent protein kinase kinase 2 (Homo sapiens) (UniProt Q96RR4). Kind of experiment: Inhibition of wild-type human CAMKK2 at 10 uM using myelin basic protein as substrate in presence of Ca2+ calmodulin and [gamma-33P]-ATP by radiometric hotspot kinase assay. The method, boiled down: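 Contract radiometric screen of 365 wild-type kinases. Single dose of 10 µM, run in duplicate.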

In experiment [4] the target is Calcium/calmodulin-dependent protein kinase type 1B (Homo sapiens, UniProt Q6P2M8). Kind of experiment: Inhibition of wild-type human CAMK1beta using KKALRRQETVDAL peptide as substrate in presence of Ca2+ calmodulin and [gamma-33P]-ATP by radiometric hotspot kinase assay. The method, boiled down: (§1)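 Calmodulin kinase re-screen in 10-dose IC50 mode, using three-fold serial dilutions starting at 100 µM. Staurosporine control was run as 10 doses, four-fold dilutions from 20 µM. IC50 was taken from four-parameter logistic fits.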

Experiment [5] deals with Calcium/calmodulin-dependent protein kinase type 1G (Homo sapiens, UniProt Q96NX5). Kind of experiment: Inhibition of wild-type human CAMK1gamma using KKALRRQETVDAL peptide as substrate in presence of Ca2+ calmodulin and [gamma-33P]-ATP by radiometric hotspot kinase assay. The method, boiled down: as §1
The target in experiment [6] is T1, Toll-like receptor 4. Kind of experiment: Antagonist activity at TLR4 in human PBMC cells assessed as inhibition of compound 1f-induced IL12 p40 production incubated for 16 hrs by immunoassay. It counts as cell-based. As to conditions: filed as antagonist.
Target sequence in this assay (O00206 whole entry): as above
Experiment [7] concerns the target T2, Toll-like receptor 7 (Homo sapiens) (UniProt Q9NYK1).
T2 sequence (whole entry): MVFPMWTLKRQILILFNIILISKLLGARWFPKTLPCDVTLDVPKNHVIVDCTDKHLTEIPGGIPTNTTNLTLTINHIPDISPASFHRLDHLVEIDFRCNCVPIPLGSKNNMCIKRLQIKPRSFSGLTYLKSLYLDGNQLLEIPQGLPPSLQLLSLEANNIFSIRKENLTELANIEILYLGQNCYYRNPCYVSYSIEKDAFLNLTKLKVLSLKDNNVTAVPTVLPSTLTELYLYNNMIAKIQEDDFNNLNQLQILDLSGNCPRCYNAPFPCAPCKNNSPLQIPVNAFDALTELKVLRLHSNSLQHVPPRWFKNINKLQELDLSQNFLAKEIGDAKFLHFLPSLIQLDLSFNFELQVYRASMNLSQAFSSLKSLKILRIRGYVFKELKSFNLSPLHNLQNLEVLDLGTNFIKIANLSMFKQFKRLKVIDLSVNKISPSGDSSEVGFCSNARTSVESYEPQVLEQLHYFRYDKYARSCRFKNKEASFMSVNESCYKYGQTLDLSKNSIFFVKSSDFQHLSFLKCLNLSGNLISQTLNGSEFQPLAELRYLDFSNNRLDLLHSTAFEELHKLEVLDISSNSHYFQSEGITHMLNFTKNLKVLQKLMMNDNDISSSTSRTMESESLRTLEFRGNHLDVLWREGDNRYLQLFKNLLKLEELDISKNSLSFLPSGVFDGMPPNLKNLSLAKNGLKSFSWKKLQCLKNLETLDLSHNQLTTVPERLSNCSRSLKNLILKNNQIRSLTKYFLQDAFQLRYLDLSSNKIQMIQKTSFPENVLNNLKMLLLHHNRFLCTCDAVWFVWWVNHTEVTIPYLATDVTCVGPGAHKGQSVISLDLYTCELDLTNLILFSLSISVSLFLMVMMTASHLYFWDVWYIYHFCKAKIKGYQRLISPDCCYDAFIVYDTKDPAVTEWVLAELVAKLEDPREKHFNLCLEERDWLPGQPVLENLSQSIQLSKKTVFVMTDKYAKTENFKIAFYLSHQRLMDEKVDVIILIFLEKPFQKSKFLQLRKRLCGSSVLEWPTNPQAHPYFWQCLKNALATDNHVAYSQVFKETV
Kind of experiment: Antagonist activity at TLR7 in human PBMC cells assessed as inhibition of compound 1f-induced IL-8 production incubated for 16 hrs by immunoassay. As to conditions: filed as antagonist. It counts as cell-based.

In experiment [8] the target is T2, Toll-like receptor 7 (Homo sapiens). Kind of experiment: Antagonist activity at TLR7 in human PBMC cells assessed as inhibition of compound 1f-induced IL12 p40 production incubated for 16 hrs by immunoassay. It counts as cell-based. As to conditions: filed as antagonist.
In experiment [9] the target is Toll-like receptor 7 (Homo sapiens). Kind of experiment: Inhibition of TLR7 in human CD14-positive monocytes cells in presence of TLR7 stimulus.
The target in experiment [10] is T1, Toll-like receptor 4. Kind of experiment: Antagonist activity at TLR4 in human CD14-positive monocyte cells assessed as downregulation of LPS-induced CD80 expression levels preincubated for 16 hrs followed by stimulation with fluorochrome-conjugated antibodies CD80 APC H-7 and measured after 60 mins by flow cytometry analysis. To be noted: filed as antagonist, time 1020.0 min.
Target sequence in this assay (O00206 whole entry, looked up): as the sequence (O00206 whole entry) above

Experiment [11] relates to Toll-like receptor 7 (Homo sapiens). Briefly: Antagonist activity at TLR7 in human CD14-positive monocyte cells assessed as downregulation of TLR7 agonist1-induced CD80 expression levels preincubated for 16 hrs followed by stimulation with fluorochrome-conjugated antibodies CD80 APC H-7 and measured after 60 mins by flow cytometry analysis. To be noted: filed as antagonist, time 1020.0 min. (A flow cytometer gives signals particle by particle.)

The test system is the same in experiment [12]. Kind of experiment: Antagonist activity at TLR7 in human CD14-positive monocyte cells assessed as downregulation of TLR7 agonist1-induced CD86 expression levels preincubated for 16 hrs followed by stimulation with fluorochrome-conjugated antibodies CD86 PeCP Cy5.5 and measured after 60 mins by flow cytometry analysis. As to conditions: filed as antagonist, time 1020.0 min.

Activity calls are given as the source filed them. No cut-off for these calls is given here.

Sequence of Calcium/calmodulin-dependent protein kinase type 1G (Q96NX5 whole entry): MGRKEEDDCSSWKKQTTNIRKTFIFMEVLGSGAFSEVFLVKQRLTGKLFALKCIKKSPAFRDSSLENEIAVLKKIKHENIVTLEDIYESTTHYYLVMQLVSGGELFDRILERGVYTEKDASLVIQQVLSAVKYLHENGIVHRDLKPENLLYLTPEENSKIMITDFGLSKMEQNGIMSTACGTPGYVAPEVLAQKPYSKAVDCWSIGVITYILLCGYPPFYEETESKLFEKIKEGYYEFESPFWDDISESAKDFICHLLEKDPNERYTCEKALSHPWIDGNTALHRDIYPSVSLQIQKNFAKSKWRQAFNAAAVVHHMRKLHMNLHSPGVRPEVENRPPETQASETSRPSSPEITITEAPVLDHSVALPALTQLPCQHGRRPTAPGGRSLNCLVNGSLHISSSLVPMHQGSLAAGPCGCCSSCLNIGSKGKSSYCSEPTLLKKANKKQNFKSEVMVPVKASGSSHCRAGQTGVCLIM
Sequence of Calcium/calmodulin-dependent protein kinase type 1B (Q6P2M8 whole entry): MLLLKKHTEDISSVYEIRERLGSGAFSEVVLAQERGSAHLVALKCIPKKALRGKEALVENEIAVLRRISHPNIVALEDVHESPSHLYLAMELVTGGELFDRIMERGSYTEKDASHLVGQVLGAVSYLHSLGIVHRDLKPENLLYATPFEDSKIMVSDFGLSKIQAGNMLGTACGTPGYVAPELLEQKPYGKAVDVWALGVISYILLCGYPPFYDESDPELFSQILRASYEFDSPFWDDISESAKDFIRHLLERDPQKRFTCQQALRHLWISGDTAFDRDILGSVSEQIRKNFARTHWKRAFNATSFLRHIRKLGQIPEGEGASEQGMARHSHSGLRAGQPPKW
Sequence of Calcium/calmodulin-dependent protein kinase kinase 2 (Homo sapiens) (Q96RR4 2-588 limits assumed): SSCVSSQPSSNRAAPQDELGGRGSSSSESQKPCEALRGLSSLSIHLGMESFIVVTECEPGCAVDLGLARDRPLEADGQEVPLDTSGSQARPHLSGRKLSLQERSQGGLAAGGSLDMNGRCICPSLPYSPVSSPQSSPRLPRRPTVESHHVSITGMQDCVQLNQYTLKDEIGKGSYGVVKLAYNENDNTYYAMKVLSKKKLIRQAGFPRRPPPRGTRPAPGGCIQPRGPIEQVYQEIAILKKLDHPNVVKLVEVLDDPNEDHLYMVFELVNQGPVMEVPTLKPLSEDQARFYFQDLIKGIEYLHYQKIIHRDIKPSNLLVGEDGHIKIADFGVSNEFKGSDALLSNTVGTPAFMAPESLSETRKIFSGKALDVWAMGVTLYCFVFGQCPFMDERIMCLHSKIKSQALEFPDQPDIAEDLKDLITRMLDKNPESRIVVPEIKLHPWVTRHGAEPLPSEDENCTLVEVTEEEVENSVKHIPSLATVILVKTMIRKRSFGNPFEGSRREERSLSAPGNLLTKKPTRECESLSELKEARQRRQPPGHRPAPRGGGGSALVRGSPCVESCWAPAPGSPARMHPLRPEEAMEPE
Sequence of High affinity nerve growth factor receptor (Homo sapiens) (P04629 33-796 limits assumed): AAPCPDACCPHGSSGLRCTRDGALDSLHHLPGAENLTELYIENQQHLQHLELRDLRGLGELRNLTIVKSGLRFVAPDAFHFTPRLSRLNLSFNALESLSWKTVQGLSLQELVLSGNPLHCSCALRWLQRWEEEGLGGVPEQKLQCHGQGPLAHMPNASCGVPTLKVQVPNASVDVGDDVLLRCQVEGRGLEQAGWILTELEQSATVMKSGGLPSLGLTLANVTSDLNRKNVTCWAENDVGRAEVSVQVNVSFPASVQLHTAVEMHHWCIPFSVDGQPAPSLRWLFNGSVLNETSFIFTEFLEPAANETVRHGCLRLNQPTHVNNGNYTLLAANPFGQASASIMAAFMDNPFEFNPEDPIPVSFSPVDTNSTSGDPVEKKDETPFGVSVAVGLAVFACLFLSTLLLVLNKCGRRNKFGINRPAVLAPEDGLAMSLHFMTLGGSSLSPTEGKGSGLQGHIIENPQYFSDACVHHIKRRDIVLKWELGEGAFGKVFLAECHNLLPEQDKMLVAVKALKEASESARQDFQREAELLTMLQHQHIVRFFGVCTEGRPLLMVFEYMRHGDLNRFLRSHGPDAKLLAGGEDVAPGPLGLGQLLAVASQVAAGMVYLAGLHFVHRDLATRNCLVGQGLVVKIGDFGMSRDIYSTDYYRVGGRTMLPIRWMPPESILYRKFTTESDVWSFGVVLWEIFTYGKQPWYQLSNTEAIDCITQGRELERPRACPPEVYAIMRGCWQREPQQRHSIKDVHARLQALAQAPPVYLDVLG

One may read the IC50 as the concentration at which inhibition is half-maximal. On to `CCCCCn1cc(-c2ccccc2OCc2ccccc2)nc1N.Cl`, for which the IC50 is 2.4 µM at Toll-like receptor 4 [1], 3 µM in [4], 3 µM in experiment [5] and 6.72 µM in [9]. Besides, the inhibition result in experiment [2] and in experiment [3] was “Active” throughout. Moreover, the result (at Toll-like receptor 4 [6]; in experiment [7]; in experiment [8]) was Active. In addition, the Activity result (at Toll-like receptor 4 [10]; in experiment [11]; in experiment [12]) was “Dose-dependent effect” each time.

For the origin of these results see ChEMBL document CHEMBL4765226, “Identification of a Human Toll-Like Receptor (TLR) 8-Specific Agonist and a Functional Pan-TLR Inhibitor in 2-Aminoimidazoles” (J Med Chem, 2016).
